Measurements reported in ChEMBL document CHEMBL3393023, “Benzimidazole-containing HCV NS5A inhibitors: effect of 4-substituted pyrrolidines in balancing genotype 1a and 1b potency” (Bioorg Med Chem Lett, 2015).
pEC50: −log10 of the molar value.

Experiments:
Hepatitis C virus [1] = assay: Antiviral activity against Hepatitis C virus genotype 1a infected in W11.8 cells assessed as decrease in NS5A expression in replicon cell after 4 days by luminescence based ELISA; assay type: functional, Hepacivirus hominis; settings: subtype 1a, W11.8, 96 h
Hepatitis C virus [2] = assay: Antiviral activity against Hepatitis C virus genotype 1b infected in human Huh-5.2 cells assessed as decrease in HCV replicon RNA replication after 4 days by luciferase assay; assay type: functional, cell-based, Hepacivirus hominis; settings: Huh-5-2, 96 h
[3] = Cytotoxicity against human Huh7ET cells by [3H]-thymidine incorporation assay; assay type: cell-based; settings: Huh7ET cells (Huh-7)
Procedure, shortened: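 Huh-7 ET cells were exposed to 12 test-compound concentrations, each in duplicate. Viability was read by [3H]-thymidine incorporation and CC50 was derived from the curve. A run was accepted only when the positive-control CC50 fell within 40% of its mean value.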

Row | SMILES | pEC50 (Hepatitis C virus [1]) | pEC50 (Hepatitis C virus [2]) | CC50 [3] [nM]
1 | COC(=O)N[C@H](C(=O)N1CCC[C@H]1c1ncc(-c2ccc(-c3ccc(-c4ccc5nc([C@@H]6CCCN6C(=O)[C@@H](NC(=O)OC)C(C)C)[nH]c5c4)cc3)cc2)[nH]1)C(C)C | 9.86 | 10.89 | –
2 | COC(=O)N[C@H](C(=O)N1CCC[C@H]1c1nc2cc(-c3cc(C)c(-c4ccc5[nH]c([C@@H]6CCCN6C(=O)[C@@H](NC(=O)OC)C(C)C)nc5c4)cc3C)ccc2[nH]1)C(C)C | 9.05 | 11.22 | 5000
3 | COC(=O)N[C@H](C(=O)N1C[C@@H](C(F)(F)F)C[C@H]1c1nc2cc(-c3ccc(-c4ccc5[nH]c([C@@H]6C[C@H](C(F)(F)F)CN6C(=O)[C@@H](NC(=O)OC)C(C)C)nc5c4)cc3)ccc2[nH]1)C(C)C | 10.52 | 11.30 | 13000
4 | COC(=O)N[C@H](C(=O)N1CCC[C@H]1c1nc2ccc(-c3ccc(-c4ccc5nc([C@@H]6CCCN6C(=O)[C@@H](NC(=O)OC)C(C)C)[nH]c5c4)s3)cc2[nH]1)C(C)C | 9.03 | 11.00 | 6000
5 | COC(=O)N[C@H](C(=O)N1CC(C)(C)C[C@H]1c1nc2cc(-c3ccc(-c4ccc5[nH]c([C@@H]6CC(C)(C)CN6C(=O)[C@@H](NC(=O)OC)C(C)C)nc5c4)cc3)ccc2[nH]1)C(C)C | 10.52 | 10.96 | > 20000
6 | COC(=O)N[C@H](C(=O)N1C[C@H](OC)C[C@H]1c1nc2cc(-c3ccc(-c4ccc5[nH]c([C@@H]6C[C@@H](OC)CN6C(=O)[C@@H](NC(=O)OC)C(C)C)nc5c4)cc3)ccc2[nH]1)C(C)C | 8.91 | 10.47 | 6000
7 | COC(=O)N[C@H](C(=O)N1CCC[C@H]1c1nc2ccc(C#Cc3ccc4nc([C@@H]5CCCN5C(=O)[C@@H](NC(=O)OC)C(C)C)[nH]c4c3)cc2[nH]1)C(C)C | 7.55 | 10.66 | > 20000
8 | COC(=O)N[C@H](C(=O)N1C[C@H](C)C[C@H]1c1nc2cc(-c3ccc(-c4ccc5[nH]c([C@@H]6C[C@@H](C)CN6C(=O)[C@@H](NC(=O)OC)C(C)C)nc5c4)cc3)ccc2[nH]1)C(C)C | 10.55 | 11.15 | 14000
9 | COC(=O)N[C@H](C(=O)N1CCC[C@H]1c1nc2cc(CCc3ccc4[nH]c([C@@H]5CCCN5C(=O)[C@@H](NC(=O)OC)C(C)C)nc4c3)ccc2[nH]1)C(C)C | 6.16 | 10.12 | > 20000
10 | COC(=O)N[C@H](C(=O)N1CCC[C@H]1c1nc2cc(-c3ccc(-c4ccc5[nH]c([C@@H]6CCCN6C(=O)[C@@H](NC(=O)OC)C(C)C)nc5c4)c(C)c3C)ccc2[nH]1)C(C)C | 8.54 | 11.00 | 7000
11 | COC(=O)N[C@H](C(=O)N1CCC[C@H]1c1nc2cc(-c3ccc(-c4ccc5[nH]c([C@@H]6CCCN6C(=O)[C@@H](NC(=O)OC)C(C)C)nc5c4)c(C)c3)ccc2[nH]1)C(C)C | 9.08 | 11.22 | 3000
12 | COC(=O)N[C@H](C(=O)N1CCC[C@H]1c1nc2ccc(C#CC#Cc3ccc4nc([C@@H]5CCCN5C(=O)[C@@H](NC(=O)OC)C(C)C)[nH]c4c3)cc2[nH]1)C(C)C | 7.74 | 10.62 | 13000
13 | COC(=O)N[C@H](C(=O)N1CCC[C@H]1c1nc2cc(-c3cccc(-c4ccc5[nH]c([C@@H]6CCCN6C(=O)[C@@H](NC(=O)OC)C(C)C)nc5c4)c3)ccc2[nH]1)C(C)C | 6.42 | 7.70 | 6000
14 | COC(=O)N[C@H](C(=O)N1C[C@@H](C)C[C@H]1c1nc2cc(C#CC#Cc3ccc4[nH]c([C@@H]5C[C@H](C)CN5C(=O)[C@@H](NC(=O)OC)C(C)C)nc4c3)ccc2[nH]1)C(C)C | 10.74 | 10.62 | –
15 | COC(=O)N[C@H](C(=O)N1C[C@@H](F)C[C@H]1c1nc2cc(-c3ccc(-c4ccc5[nH]c([C@@H]6C[C@H](F)CN6C(=O)[C@@H](NC(=O)OC)C(C)C)nc5c4)cc3)ccc2[nH]1)C(C)C | 8.31 | 10.09 | 11000
16 | COC(=O)N[C@H](C(=O)N1C[C@@H](OC)C[C@H]1c1nc2cc(-c3ccc(-c4ccc5[nH]c([C@@H]6C[C@H](OC)CN6C(=O)[C@@H](NC(=O)OC)C(C)C)nc5c4)cc3)ccc2[nH]1)C(C)C | 10.28 | 10.51 | > 20000
17 | COC(=O)N[C@H](C(=O)N1C[C@@H](C)C[C@H]1c1nc2cc(-c3ccc(-c4ccc5[nH]c([C@@H]6C[C@H](C)CN6C(=O)[C@@H](NC(=O)OC)C(C)C)nc5c4)cc3)ccc2[nH]1)C(C)C | 10.59 | 10.43 | > 20000
18 | COC(=O)N[C@H](C(=O)N1CCC[C@H]1c1nc2cc(-c3ccc(-c4ccc5nc([C@@H]6CCCN6C(=O)[C@@H](NC(=O)OC)C(C)C)[nH]c5c4)cc3OC)ccc2[nH]1)C(C)C | 9.44 | 10.89 | 6000
19 | COC(=O)N[C@H](C(=O)N1CC(F)(F)C[C@H]1c1nc2cc(-c3ccc(-c4ccc5[nH]c([C@@H]6CC(F)(F)CN6C(=O)[C@@H](NC(=O)OC)C(C)C)nc5c4)cc3)ccc2[nH]1)C(C)C | 9.30 | 11.40 | 13000
20 | COC(=O)N[C@H](C(=O)N1C[C@H](O)C[C@H]1c1nc2cc(-c3ccc(-c4ccc5[nH]c([C@@H]6C[C@@H](O)CN6C(=O)[C@@H](NC(=O)OC)C(C)C)nc5c4)cc3)ccc2[nH]1)C(C)C | 7.82 | 10.00 | > 20000
21 | COC(=O)N[C@H](C(=O)N1C[C@H](F)C[C@H]1c1nc2cc(-c3ccc(-c4ccc5[nH]c([C@@H]6C[C@@H](F)CN6C(=O)[C@@H](NC(=O)OC)C(C)C)nc5c4)cc3)ccc2[nH]1)C(C)C | 8.96 | 10.74 | 14000
22 | COC(=O)N[C@H](C(=O)N1CCC[C@H]1c1nc2cc(-c3ccc(-c4ccc5[nH]c([C@@H]6CCCN6C(=O)[C@@H](NC(=O)OC)C(C)C)nc5c4)c(F)c3)ccc2[nH]1)C(C)C | 9.08 | 10.92 | 6000
23 | CC[C@H]1C[C@@H](c2nc3cc(-c4ccc(-c5ccc6[nH]c([C@@H]7C[C@H](CC)CN7C(=O)[C@@H](NC(=O)OC)C(C)C)nc6c5)cc4)ccc3[nH]2)N(C(=O)[C@@H](NC(=O)OC)C(C)C)C1 | 10.07 | 10.72 | > 20000
24 | COC(=O)N[C@H](C(=O)N1CCC[C@H]1c1nc2ccc(-c3ccc(-c4ccc5nc([C@@H]6CCCN6C(=O)[C@@H](NC(=O)OC)C(C)C)[nH]c5c4)cc3)cc2[nH]1)C(C)C | 9.26 | 10.92 | 6000
25 | COC(=O)N[C@H](C(=O)N1CCC[C@H]1c1nc2ccc(-c3ccc4nc([C@@H]5CCCN5C(=O)[C@@H](NC(=O)OC)C(C)C)[nH]c4c3)cc2[nH]1)C(C)C | < 5.70 | 7.59 | > 20000
